Key:
Trypanosoma cruzi [1] = experiment: Anti-parasitic activity against Trypanosoma cruzi Y promastigotes infected in HG39 cells by qPCR analysis; format: functional, cell-based; conditions: in the assay text read “trypomastigotes” for “promastigotes”
In short: (§1)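 Confluent HG39 cells (3 x 10^6 per well) infected at a 1:1 ratio with blood-derived T. cruzi Y strain trypomastigotes. Growth inhibition was read as parasite gDNA by TaqMan probe-based quantitative real-time PCR.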

CYP2C9 = CYP2C9 (Homo sapiens, UniProt P11712); experiment: Inhibition of human CYP2C9 expressed in baculovirus-infected insect cells at 10 uM using Luciferin-H as substrate in presence of NADPH by P450-Glo luminescence assay relative to control; conditions: probe Luciferin-H
Sequence of CYP2C9 (P11712 whole entry): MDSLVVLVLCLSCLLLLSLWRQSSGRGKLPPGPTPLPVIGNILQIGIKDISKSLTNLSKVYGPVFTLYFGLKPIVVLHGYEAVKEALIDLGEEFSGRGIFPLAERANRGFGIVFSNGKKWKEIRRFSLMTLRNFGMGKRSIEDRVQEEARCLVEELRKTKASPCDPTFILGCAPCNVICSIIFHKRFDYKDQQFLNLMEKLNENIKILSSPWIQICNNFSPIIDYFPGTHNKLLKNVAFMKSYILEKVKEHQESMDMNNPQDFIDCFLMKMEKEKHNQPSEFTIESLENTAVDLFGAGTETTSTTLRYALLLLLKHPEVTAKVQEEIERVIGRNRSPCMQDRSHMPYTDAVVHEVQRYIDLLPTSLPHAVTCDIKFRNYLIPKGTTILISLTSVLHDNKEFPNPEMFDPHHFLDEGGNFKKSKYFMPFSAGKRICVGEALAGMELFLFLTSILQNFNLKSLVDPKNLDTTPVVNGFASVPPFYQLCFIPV

[2] = Cytotoxicity against human […] cells assessed as cell growth at 10 uM by Cell titer-Glo assay relative to control; format: cell-based; conditions: WI-38 cells, read-out: Activity
In short: (§2)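 A549 and WI-38 cells grown in DMEM with 10% v/v FCS, streptomycin 100 µg/ml and penicillin G 100 U/ml. Cell number read as cellular ATP by CellTiter-Glo luminescence. Growth 60–100% scored non-cytotoxic, 0–60% cytostatic, below 0 cytotoxic.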

CYP2C19 = CYP2C19 (Homo sapiens, UniProt P33261); experiment: Inhibition of human CYP2C19 expressed in baculovirus-infected insect cells at 10 uM using Luciferin-H EGE as substrate in presence of NADPH by P450-Glo luminescence assay relative to control; format: ADME; conditions: probe Luciferin-H EGE
Sequence of CYP2C19 (P33261 whole entry): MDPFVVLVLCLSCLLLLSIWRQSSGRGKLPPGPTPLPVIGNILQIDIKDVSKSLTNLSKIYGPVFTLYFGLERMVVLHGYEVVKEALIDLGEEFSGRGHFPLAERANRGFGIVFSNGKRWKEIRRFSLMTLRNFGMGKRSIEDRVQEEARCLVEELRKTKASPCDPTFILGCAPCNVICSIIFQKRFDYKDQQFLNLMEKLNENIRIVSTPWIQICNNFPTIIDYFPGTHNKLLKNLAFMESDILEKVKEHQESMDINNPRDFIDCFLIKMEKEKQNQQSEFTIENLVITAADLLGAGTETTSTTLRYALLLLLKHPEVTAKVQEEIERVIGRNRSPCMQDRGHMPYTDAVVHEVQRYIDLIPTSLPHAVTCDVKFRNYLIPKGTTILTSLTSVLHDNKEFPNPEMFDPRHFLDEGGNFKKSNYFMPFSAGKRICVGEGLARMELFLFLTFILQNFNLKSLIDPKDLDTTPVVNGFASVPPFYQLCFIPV
In short: (§3)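 CYP enzymes as microsomal preparations from baculovirus-infected insect cells, run on the P450-Glo luminogenic substrate platform. A fall in light output indicates inhibition.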

CYP1A2 = target: T1, CYP1A2 (Homo sapiens, UniProt P05177); experiment: Inhibition of human CYP1A2 expressed in baculovirus-infected insect cells at 10 uM using Luciferin-1A2 as substrate in presence of NADPH by P450-Glo luminescence assay relative to control; format: ADME; conditions: probe Luciferin-1A2; in short: as §3
T1 sequence (P05177 whole entry): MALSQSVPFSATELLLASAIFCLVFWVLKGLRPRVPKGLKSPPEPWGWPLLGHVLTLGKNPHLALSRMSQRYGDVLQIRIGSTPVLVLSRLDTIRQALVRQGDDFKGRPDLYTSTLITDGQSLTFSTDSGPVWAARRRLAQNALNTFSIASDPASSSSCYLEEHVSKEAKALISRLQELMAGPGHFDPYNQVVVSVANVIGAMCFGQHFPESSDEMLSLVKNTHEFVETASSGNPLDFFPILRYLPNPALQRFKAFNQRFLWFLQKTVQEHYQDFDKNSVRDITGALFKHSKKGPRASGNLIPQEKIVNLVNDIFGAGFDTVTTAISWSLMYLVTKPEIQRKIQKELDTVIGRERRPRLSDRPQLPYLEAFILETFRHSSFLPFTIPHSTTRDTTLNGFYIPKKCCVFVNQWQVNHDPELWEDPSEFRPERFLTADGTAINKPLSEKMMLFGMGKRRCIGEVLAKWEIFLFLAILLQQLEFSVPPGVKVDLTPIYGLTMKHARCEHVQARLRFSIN

[3] = tested on: Trypanosoma brucei brucei; experiment: Anti-parasitic activity against bloodstream form of Trypanosoma brucei brucei Lister 427 after 72 hrs by resazurin-based assay; format: functional; conditions: Lister 427, 72 h
In short: (§4)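 Bloodstream-form T. brucei, modified resazurin-based viability assay. EC50 is the arithmetic mean of at least two independent determinations, each run in triplicate.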

[4] = Selectivity index, ratio of CC50 for human THP1 cells to EC50 for anti-parasitic activity against bloodstream form of Trypanosoma brucei brucei Lister 427; format: toxicity; conditions: THP-1 cells, read-out: Ratio CC50/EC50
In short: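 SI = CC50 in PMA-differentiated THP-1 macrophages (MTT) divided by the antiparasitic EC50.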

Trypanosoma cruzi [5] = experiment: Anti-parasitic activity against Trypanosoma cruzi Y promastigotes infected in HG39 cells at 10 uM by qPCR analysis relative to control; format: functional, cell-based; conditions: in the assay text read “trypomastigotes” for “promastigotes”; in short: as §1
CYP3A4 = CYP3A4 (Homo sapiens, UniProt P08684); experiment: Inhibition of human CYP3A4 expressed in baculovirus-infected insect cells at 10 uM using Luciferin-PFBE as substrate in presence of NADPH by P450-Glo luminescence assay relative to control; format: ADME; conditions: probe Luciferin-PFBE
Sequence of CYP3A4 (P08684 whole entry): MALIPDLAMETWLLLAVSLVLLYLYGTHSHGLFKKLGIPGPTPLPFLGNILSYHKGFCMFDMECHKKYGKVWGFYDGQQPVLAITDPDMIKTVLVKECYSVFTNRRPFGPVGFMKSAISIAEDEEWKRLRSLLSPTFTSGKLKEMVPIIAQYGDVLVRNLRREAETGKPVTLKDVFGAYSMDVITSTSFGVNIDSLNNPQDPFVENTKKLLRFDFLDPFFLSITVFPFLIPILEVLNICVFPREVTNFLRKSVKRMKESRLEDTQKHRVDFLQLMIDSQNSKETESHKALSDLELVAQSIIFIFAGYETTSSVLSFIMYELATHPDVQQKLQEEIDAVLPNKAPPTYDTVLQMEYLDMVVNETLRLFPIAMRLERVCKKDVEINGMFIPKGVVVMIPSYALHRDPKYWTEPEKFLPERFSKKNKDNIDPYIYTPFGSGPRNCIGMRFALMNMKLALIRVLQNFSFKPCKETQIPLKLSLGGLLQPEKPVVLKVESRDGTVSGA

[6] = Cytotoxicity against human A549 cells assessed as cell growth at 10 uM by Cell titer-Glo assay relative to control; format: cell-based; conditions: read-out: Activity; in short: as §2
786-0 = experiment: Mitochondrial toxicity in human 786-O cells at 10 uM by mitotracker red chloromethyl-Xrosamine staining based-uptake method relative to control; format: cell-based; conditions: 786-0, 10 µM
In short: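 786-O renal carcinoma cells kept in RPMI-1640 with 2 mM glutamine, 10% v/v FCS, streptomycin 100 µg/ml and penicillin G 100 U/ml. Mitochondrial toxicity monitored by MitoTracker Red CMXRos uptake with high-content imaging.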

Aurora kinase B = Aurora kinase B (Homo sapiens, UniProt Q96GD4); experiment: Inhibition of N-terminal-GST-tagged recombinant full length human Aurora B expressed in baculovirus infected Sf9 cells at 10 uM using native Swine Myelin Basic Protein as substrate measured after 60 mins by ADP-Glo assay relative to control; conditions: probe native Swine Myelin Basic Protein
Sequence of Aurora kinase B (Q96GD4 whole entry): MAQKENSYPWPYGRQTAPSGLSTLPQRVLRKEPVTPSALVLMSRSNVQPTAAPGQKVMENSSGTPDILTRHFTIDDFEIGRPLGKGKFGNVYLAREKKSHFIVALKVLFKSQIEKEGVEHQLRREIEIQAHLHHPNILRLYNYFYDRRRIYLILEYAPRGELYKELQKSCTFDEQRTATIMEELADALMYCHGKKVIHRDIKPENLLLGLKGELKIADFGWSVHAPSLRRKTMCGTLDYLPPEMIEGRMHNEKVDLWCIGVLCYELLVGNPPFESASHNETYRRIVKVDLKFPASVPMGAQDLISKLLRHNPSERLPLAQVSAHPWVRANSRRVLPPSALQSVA
In short: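 Aurora B kinase activity measured by ADP-Glo, which detects ADP formed through a coupled luciferase luminescence read-out.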

[7] = Cytotoxicity against human THP1 cells by MTT assay; format: cell-based; conditions: THP-1 cells
In short: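 THP-1 cells differentiated to macrophages with PMA, viability read by colorimetric MTT. CC50 and NOAEL are the arithmetic mean of at least two independent determinations, each run in triplicate.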

[8] = Lipophilicity, log P of the compound; format: physicochemical; conditions: octanol/water
[9] = tested on: Trypanosoma brucei brucei; experiment: Anti-parasitic activity against bloodstream form of Trypanosoma brucei brucei Lister 427 at 10 uM after 72 hrs by resazurin-based assay relative to control; format: functional; conditions: Lister 427, 72 h; in short: as §4
hERG (KCNH2) = hERG (KCNH2) (Homo sapiens, UniProt Q12809); experiment: Inhibition of human ERG at 10 uM by Tracer Red dye based fluorescence polarization assay relative to control; conditions: probe Tracer Red dye
Sequence of hERG (KCNH2) (Q12809 whole entry): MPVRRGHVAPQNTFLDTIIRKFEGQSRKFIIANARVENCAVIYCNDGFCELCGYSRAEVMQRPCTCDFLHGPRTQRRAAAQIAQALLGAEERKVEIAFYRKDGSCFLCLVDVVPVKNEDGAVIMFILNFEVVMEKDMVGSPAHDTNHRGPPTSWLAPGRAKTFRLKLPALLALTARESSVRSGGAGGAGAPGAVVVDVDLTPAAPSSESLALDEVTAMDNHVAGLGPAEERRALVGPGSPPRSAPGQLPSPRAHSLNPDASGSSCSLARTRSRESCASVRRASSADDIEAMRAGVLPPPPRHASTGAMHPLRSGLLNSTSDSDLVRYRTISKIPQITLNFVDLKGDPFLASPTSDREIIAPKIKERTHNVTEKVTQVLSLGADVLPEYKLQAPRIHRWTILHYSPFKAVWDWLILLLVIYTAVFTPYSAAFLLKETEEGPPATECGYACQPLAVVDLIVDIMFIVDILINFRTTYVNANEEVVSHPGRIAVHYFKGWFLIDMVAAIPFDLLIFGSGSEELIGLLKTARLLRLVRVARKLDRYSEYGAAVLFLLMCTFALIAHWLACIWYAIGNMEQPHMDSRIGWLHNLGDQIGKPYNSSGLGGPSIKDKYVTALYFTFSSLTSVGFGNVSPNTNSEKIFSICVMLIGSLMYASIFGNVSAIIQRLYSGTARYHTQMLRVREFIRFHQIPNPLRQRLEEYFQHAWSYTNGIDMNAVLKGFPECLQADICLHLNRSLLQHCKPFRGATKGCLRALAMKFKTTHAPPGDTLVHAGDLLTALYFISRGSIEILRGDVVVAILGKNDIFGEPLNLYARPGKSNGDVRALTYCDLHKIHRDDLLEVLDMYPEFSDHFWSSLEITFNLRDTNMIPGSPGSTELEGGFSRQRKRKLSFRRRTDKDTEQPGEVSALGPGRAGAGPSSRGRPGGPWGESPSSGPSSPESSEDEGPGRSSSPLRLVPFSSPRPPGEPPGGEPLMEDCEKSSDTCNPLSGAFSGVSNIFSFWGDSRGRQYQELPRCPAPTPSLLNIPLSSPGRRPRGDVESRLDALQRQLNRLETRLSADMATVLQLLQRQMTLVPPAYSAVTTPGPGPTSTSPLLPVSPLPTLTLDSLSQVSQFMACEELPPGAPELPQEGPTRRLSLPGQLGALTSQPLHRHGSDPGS

CYP2D6 = CYP2D6 (Homo sapiens, UniProt P10635); experiment: Inhibition of human CYP2D6 expressed in baculovirus-infected insect cells at 10 uM using Luciferin-ME EGE as substrate in presence of NADPH by P450-Glo luminescence assay relative to control; format: ADME; conditions: probe Luciferin-ME EGE; in short: as §3
Sequence of CYP2D6 (P10635 whole entry): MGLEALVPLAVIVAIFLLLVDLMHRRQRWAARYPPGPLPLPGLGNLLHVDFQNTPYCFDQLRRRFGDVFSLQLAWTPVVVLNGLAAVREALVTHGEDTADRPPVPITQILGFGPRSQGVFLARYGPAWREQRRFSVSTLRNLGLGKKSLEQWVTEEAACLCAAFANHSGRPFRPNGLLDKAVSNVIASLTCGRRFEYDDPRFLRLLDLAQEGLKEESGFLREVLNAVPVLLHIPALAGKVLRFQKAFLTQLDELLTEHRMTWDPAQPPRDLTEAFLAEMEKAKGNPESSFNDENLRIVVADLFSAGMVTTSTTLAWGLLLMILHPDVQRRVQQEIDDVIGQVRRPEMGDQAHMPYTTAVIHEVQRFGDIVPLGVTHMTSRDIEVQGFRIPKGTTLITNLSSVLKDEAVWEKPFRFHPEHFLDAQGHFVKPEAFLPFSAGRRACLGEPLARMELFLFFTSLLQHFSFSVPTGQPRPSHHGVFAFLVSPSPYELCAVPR

Leishmania infantum = experiment: Anti-parasitic activity against Leishmania infantum amastigotes infected in human THP1 cells at 50 uM after 5 days by Giemsa staining based assay relative to control; format: functional, cell-based; conditions: THP-1, 120 h
In short: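 Intracellular L. infantum amastigotes in host cells, imaged by high-content automated imaging. Host cell number, infected cells and parasites per infected cell were counted. Infection Ratio = infected cells / total cells.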

| EC50 (Trypanosoma cruzi [1]) [µM] | inhibition at 10 µM (CYP2C9) [%] | inhibition at 10 µM (CYP2C19) [%] | inhibition at 10 µM (CYP1A2) [%] | EC50 [3] [µM] | inhibition at 10 µM (CYP3A4) [%] | inhibition at 1 h, 10 µM (Aurora kinase B) [%] | logP [8] | inhibition at 10 µM (CYP2D6) [%] | EC50 (Leishmania infantum) [µM] | SMILES | viability at 10 µM [2] [%] | selectivity ratio [4] | inhibition at 10 µM (Trypanosoma cruzi [5]) [%] | viability at 10 µM [6] [%] | Activity (786-0) [%] | CC50 [7] [µM] | inhibition at 10 µM [9] [%] | inhibition at 10 µM (hERG (KCNH2)) [%] | inhibition at 50 µM (Leishmania infantum) [%] |
| --- | --- | --- | --- | --- | --- | --- | --- | --- | --- | --- | --- | --- | --- | --- | --- | --- | --- | --- | --- |
|  | 21.7 | 34.2 | 39.6 |  | 5 | 107 | 3.88 | 47.7 |  | COc1ccc(/C=C/C(=O)c2ccc(OC)cc2O)cc1 | 14.2 |  | 47 | 102 | 14.2 | > 100 | 18 | 2.7 |  |
| < 10 | 10.7 | 50 | 36.2 |  | 2.4 | -10.4 | 3.53 | 92.7 |  | COc1ccc(C(=O)/C=C/c2ccc(OC)c(OC)c2)c(O)c1 | 128 |  | 48 | 98.8 | -5.8 | > 100 | 10 | 3.5 | 10 |
|  |  |  |  | 20.1 |  |  |  |  |  | COc1ccc(-c2oc3ccc(OC)cc3c(=O)c2O)cc1 |  | 1 |  |  |  |  |  |  |  |
| < 10 | 47.4 | 63.5 | 75.4 | 3.4 | -8.3 | -10.6 | 3.86 | 58 |  | COc1cccc(/C=C/C(=O)c2ccc(OC)cc2O)c1 | 63 | ≥ 7 | 74 | 110 | -2.9 | > 25 | 100 | 13.6 | 21 |
|  | -26.9 | 21.4 | 60 |  | -2.7 | -10.1 | 3.52 | 93.7 |  | COc1ccc(O)c(C(=O)/C=C/c2ccc(OC)c(OC)c2)c1 | 114 |  | 0 | 116 | -9.5 | > 50 | 15 | 15.9 | 16 |
|  |  |  |  | 1.43 |  |  |  |  |  | COc1cccc(-c2oc3ccc(OC)cc3c(=O)c2O)c1 |  | 10 |  |  |  |  |  |  |  |

Second part, the compound before the results:

| SMILES | EC50 (Trypanosoma cruzi [1]) [µM] | inhibition at 10 µM (CYP2C9) [%] | inhibition at 10 µM (CYP2C19) [%] | inhibition at 10 µM (CYP1A2) [%] | EC50 [3] [µM] | inhibition at 10 µM (CYP3A4) [%] | inhibition at 1 h, 10 µM (Aurora kinase B) [%] | logP [8] | inhibition at 10 µM (CYP2D6) [%] | EC50 (Leishmania infantum) [µM] | viability at 10 µM [2] [%] | selectivity ratio [4] | inhibition at 10 µM (Trypanosoma cruzi [5]) [%] | viability at 10 µM [6] [%] | Activity (786-0) [%] | CC50 [7] [µM] | inhibition at 10 µM [9] [%] | inhibition at 10 µM (hERG (KCNH2)) [%] | inhibition at 50 µM (Leishmania infantum) [%] |
| --- | --- | --- | --- | --- | --- | --- | --- | --- | --- | --- | --- | --- | --- | --- | --- | --- | --- | --- | --- |
| COc1ccc(O)c(C(=O)/C=C/c2c(OC)cccc2OC)c1 | < 10 | 36.9 | 61.1 | 41.7 | 2.1 | 15.3 | 104 | 3.52 | 11.7 |  | 14.6 | ≥ 12 | 52 | 103 | 14.6 | > 25 | 86 | -7.1 |  |
| C=CC(C)(C)c1cc(/C=C/C(=O)c2ccc(O)cc2)c(OC)cc1O [LICOAGROCHACONE A] |  |  |  |  |  |  |  | 4.74 |  |  |  |  |  |  |  |  |  |  |  |
| COc1ccc(-c2oc3cc(OC)ccc3c(=O)c2O)cc1 |  |  |  |  | 1.1 |  |  |  |  |  |  | 9 |  |  |  |  |  |  |  |
| CCCCCCCCCCCCCCCCOP(=O)([O-])OCC[N+](C)(C)C [MILTEFOSINE] |  |  |  |  |  |  |  |  |  | 2.65 |  |  |  |  |  |  |  |  |  |

Reference: ChEMBL document CHEMBL3997782, “Methoxylated 2'-hydroxychalcones as antiparasitic hit compounds” (Eur J Med Chem, 2017)
